The whole screen tested about 290,000 compounds, of which about 1,300 (0.45%) were called active. The list comes from a sample in which actives are over-represented; it also holds similar structures and randomly drawn compounds. Unmarked numbers belong to inactive results.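 Rule for the calls: active = inhibition above the mean plus 3 SD of all compounds in the same screening run (cut at about 4.5% in these data); inactive = the rest.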
Test system: metallo-beta-lactamase IMP-1 (Pseudomonas aeruginosa)
Assay: IMP-1 metallo-beta-lactamase inhibitors, primary screen, biochemical, epi-absorbance readout, Pseudomonas aeruginosa enzyme (AID 1556);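 note: 0% = IMP-1 with DMSO and 100% = DMSO wells lacking enzyme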
Conditions: purified IMP-1, nitrocefin hydrolysis, epi-absorbance fluorescence; at 5.6 µM; active compounds read high
Outline: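 Assay system: purified IMP-1; Quantity: IMP-1 0.2 nM before substrate addition; Medium: HEPES buffer pH 7.1 with ZnSO4 and Brij 35; Incubation: 15 min enzyme–compound preincubation, then 25 min nitrocefin reaction, 25 °C; Signal: fluorescence quenching readout, ex 480/em 530 nm; Controls: DMSO with and without IMP-1; Repeats: singlicate testing.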

Structure (SMILES) | inhibition
O=C(NC1CCCC1)C(c1ccco1)N(C(=O)c1ccco1)c1ccc(F)cc1 (configuration not stated) | -2.48%
COc1cc(/C=C2\CCCc3c2nc2ccccc2c3C(=O)O)cc(Cl)c1O | -1.14%
CN(C)/N=C/c1cc(Cl)cc([N+](=O)[O-])c1O | 4.62% (active)
COC(=O)C1=C(C)NC2=C(C(=O)c3ccccc32)C1c1ccc(-c2ccc(C(=O)O)cc2)o1 (configuration not stated) | 21.7% (active)
Cc1nccc(-c2ccc(-n3c(C)ccc3C)cc2)n1 | -1.5%
CCCc1cc(C(=O)Nc2ccc(C(=O)OC)cc2)cs1 | -3.3%
O=C(O)CN1C(=O)CC(Cc2ccccc2)C1=O (configuration not stated) | 4.79% (active)
COc1ccc(C(O)(C2CCCCC2)C(CN2CCCC2)c2ccccc2)cc1 (configuration not stated) | -0.93%
COc1ccc(Cl)cc1S(=O)(=O)Nc1cccc(C(=O)O)c1 | -2.2%
COc1ccccc1CC(=O)Nc1ccc(S(=O)(=O)N2CCCC2)cc1 | -1.76%
COc1ccc(C(=O)Nc2ccc(-n3nncc3C(C)(C)C)cc2)cc1 | -2.83%
CSc1ccc(S(=O)(=O)N2CCC(C(=O)NCc3ccncc3)CC2)cc1 | -1.8%
Oc1c(Cl)cc(Cl)cc1/C=N/c1ncn[nH]1 | 11.9% (active)
O=C(N/N=C\c1cccnc1)c1cc(-c2ccccc2)nc2c(Cl)cccc12 | -3.33%
O=C(Nc1cccc(F)c1)NC1CCCc2ccccc21 (configuration not stated) | -1.14%
O=C(Nc1ccc(C(=O)N2CCCCC2)cc1)c1cccc([N+](=O)[O-])c1 | -1.61%
Cc1ccccc1C(=O)NC(=S)Nc1ccc(N2CCN(C(=O)c3ccccc3)CC2)cc1 | -0.21%
COCCOC(=O)c1sc(=S)n(CCOC)c1N | -0.79%
N#Cc1ccccc1CN1C(=O)S/C(=C/c2cccn2-c2cccc(C(=O)O)c2)C1=O | 20.9% (active)
Cc1nn(-c2cc(Cl)ccc2N)c(=O)c2ccccc12 | -2.53%
O=C(Nc1ccccc1-c1nnn(CC(=O)N2CCCc3ccccc32)n1)c1cccc(Cl)c1 | -0.16%
Cc1cccn2c(=O)c(/C=C3\SC(=S)N(CC(C)C)C3=O)c(NCCCOC(C)C)nc12 | -1.23%
N#CC1=C(N)Oc2c(sc3ccccc23)C1c1ccco1 (configuration not stated) | 5.37% (active)
O=C(Nc1ccnn1C1CCN(C/C=C/c2ccc(F)cc2)CC1)C1CCCC1 | 0.74%
Cc1ccccc1Nc1nnc(SCC(=O)c2cc3ccccc3o2)s1 | 7.2% (active)
O=C(N/N=C/c1c[nH]c2ccccc12)c1ccccc1O | -3.56%

Structure (SMILES) | inhibition
CC1CCN(C(=O)CN(c2ccc(Oc3ccccc3)cc2)S(C)(=O)=O)CC1 | -2.25%
Cc1cc(-c2ccc(C)c(S(=O)(=O)NC(C)Cc3ccco3)c2)on1 (configuration not stated) | -1.25%
CCOc1cc(NC(=O)Nc2ccccc2)c(OCC)cc1NC(=O)CC | 1.47%
Cc1cccc2cc(CN(Cc3nnnn3Cc3ccccc3)C3CCCC3)c(=O)[nH]c12 | -0.68%
O=C(Nc1ccc(-c2cscn2)cc1)C1CCCN(Cc2ccc(CO)o2)C1 (configuration not stated) | -1.8%
Cc1cc(C)nc(N2C(=O)CC(Cc3ccccc3)C2=O)n1 (configuration not stated) | -2.26%
Cc1ccc(Cn2cc(C(=O)NN)c(=O)c3ccc(F)cc32)cc1 | -2.47%
CCOC(CNC(=O)C1CCN(S(=O)(=O)c2ccc3nc4c(c(C(=O)O)c3c2)CC(C)CC4)CC1)OCC (configuration not stated) | -0.25%
CCOC(=O)CCCNC(=O)COC(=O)/C=C/c1ccc2c(c1)OCO2 | -0.37%
Cc1cccc(NS(=O)(=O)c2cc(Cl)ccc2Cl)n1 | 4.66% (active)
C=CCn1c(=O)c(C(=O)Nc2ncccc2O)c(O)c2ccccc21 | -5.49%
CCCCCCC(=O)Nc1nc(C)c(-c2csc(Nc3cccc(OC)c3)n2)s1 | 9.14% (active)
O=C(NCc1cccs1)c1ccc(CS(=O)Cc2ccccc2Cl)o1 (configuration not stated) | -3%
O=C(CNC(=O)c1ccccc1F)c1ccc(Br)cc1 | -2.02%
Cc1cc(C)c2cc(CN(Cc3cccs3)Cc3nnnn3CC3CCCO3)c(=O)[nH]c2c1 (configuration not stated) | -1.83%
CN(C)c1ccnc2sc(C(=O)c3ccccc3)c(N)c12 | -4.61%
Cc1ccc(-n2ncc3c2CC(C)(C)CC3NC(=O)CCc2cnn(C)c2)cc1 (configuration not stated) | -2.72%
O=C(Cc1cccs1)Nc1cccc(-c2nc3ccccc3[nH]2)c1 | -5.9%
Cc1cc(F)ccc1S(=O)(=O)N1CCCOC1CNC(=O)C(=O)NCCC1=CCCCC1 (configuration not stated) | -1.85%
COc1ccc2cc(-c3[nH]ncc3CNCCn3nc(C)cc3C)ccc2c1 | -2.54%
O=C1/C(=C/c2ccc3c(c2)OCO3)CCC/C1=C\c1ccc2c(c1)OCO2 | 0.49%
Cc1ccc(CN2CCC(n3nccc3NC(=O)CCCc3ccccc3)CC2)o1 | -1.11%
CC(C)(O)C#Cc1ccc(CN2CCC(CO)(CCc3ccccc3)CC2)cc1 | -0.34%
CCOC(=O)c1cc2cc3ccccc3cc2oc1=O | 0.55%
Cc1cc(C(=O)N/N=C/c2ccc(O)c([N+](=O)[O-])c2)c(C)n1-c1ccc(F)cc1 | -0.78%
CN1C(=O)c2cccc3c(N)ccc(c23)C1=O | 41.5% (active)

Structure (SMILES) | inhibition
CC1=C(C(=O)OC2CCCCC2)C(c2ccccc2F)NC(=O)N1 (configuration not stated) | -2.31%
Cn1ccc(=Nc2ccc(NC(=O)c3ccc(N=c4ccn(C)c5ccc([N+](=O)[O-])cc45)cc3)cc2)cc1 | 14.8% (active)
O=C(Nc1cccc(F)c1)[C@@H]1CCCN1 | -1.96%
O=[N+]([O-])c1ccc(N2CCN(c3ccc(F)cc3)CC2)cn1 | -0.39%
COc1cc(OC)cc(-c2cc3nc(C4CCN(C(=O)OC(C)(C)C)CC4)cc(=O)n3[nH]2)c1 | -4.79%
COc1ccc(C2c3[nH]c4ccccc4c3C[C@H]3C(=O)N(CC(C)C)CC(=O)N23)c(OC)c1 (some centres not stated) | -2.7%
Cc1ccc(C(=O)NCC(=O)OCc2nnc(-c3ccccc3)o2)cc1 | -0.31%
N#Cc1c(Cl)nc(-c2cccnc2)nc1-c1ccccc1 | 9.55% (active)
CCOc1cccc(/C=N/N2C(=O)CSC2=S)c1O | -2.38%
CCOC(=O)CC1C(=O)NCCN1c1nc2c(C)cccn2c(=O)c1/C=C1\SC(=S)N(C(C)CC)C1=O (configuration not stated) | -2.03%
COc1ccc(/C=C(\C#N)c2c[nH]c3ccccc23)cc1 | -0.02%
O=C(Nc1cccc(-c2nc3ccccc3[nH]2)c1)c1ccc(C(=O)Nc2cccc(-c3nc4ccccc4[nH]3)c2)cc1 | 4.99% (active)
FC(F)(F)C1CCCN(c2nsc3ccccc23)C1 (configuration not stated) | -3.15%
CCNS(=O)(=O)c1ccc(NC(=O)Nc2cccc(OC)c2)cc1 | -2.27%
CCOc1cccc(NC(=O)C2CCCN(S(=O)(=O)c3ccc(OC)cc3)C2)c1 (configuration not stated) | 0.1%
Cc1ccc(CN2CCCOCCS2(=O)=O)cc1 | -1.66%
Cc1cc(C)c2c3c(sc2n1)C(c1ccccc1)C(C#N)=C(N)O3 (configuration not stated) | -3.3%
CC(=O)N1c2ccc(S(=O)(=O)N3CCC(C(=O)NCc4ccc(F)cc4)CC3)cc2CC1C (configuration not stated) | -3.57%
C=CCN1CCN(C(=O)CCCc2ccccc2)CC1 | -0.18%
COc1ccc2c(CC(=O)Nc3nnc(C4CC4)s3)coc2c1 | 68.4% (active)
CCCCCCC(O)(CCN1CCCCC1)c1ccccc1 (configuration not stated) | -1.94%
CCN(Cc1ccccc1)C(=O)CCS(=O)(=O)c1ccc2c(c1)oc(=O)n2C | -3.48%
COc1ccc(OC)c(S(=O)(=O)N2CCCC(C(=O)NCCc3ccccc3)C2)c1 (configuration not stated) | -0.65%
COc1ccccc1C(=O)NNC(=O)CCN1C(=O)/C(=C\c2ccccc2)SC1=S | -0.96%
CCOc1ccc(N/C=C/C(=O)c2ccccc2)cc1 | -2.54%
Nc1c(C(=O)c2cccs2)sc2nsc(SCCN3CCCCC3)c12 | 6.4% (active)

Structure (SMILES) | inhibition
CCOC(=O)c1cnc(SCC(=O)Nc2cccc(OC)c2)nc1N | -1.9%
COc1ccc(Br)cc1/C=N/n1c(C)nnc1C | -3.22%
COc1ccccc1C(=O)NN1C(=O)C2C3C=CC(O3)C2C1=O (configuration not stated) | -3.22%
O=C(Nc1ccc2nccnc2c1)c1ccco1 | -1.29%
CCCCCCC(=O)Nc1nc(C)c(-c2csc(Nc3cc(Cl)ccc3OC)n2)s1 | -2.05%
Cc1cccc(C2=N/C(=C/c3cccs3)C(=O)O2)c1 | -0.41%
O=S(=O)(Cc1cc(Cl)nc(-c2cccnc2)n1)c1ccccc1 | 0.12%
Clc1ccc(C2=CSC3=Nc4cccc5cccc(c45)N23)cc1 | 5.6% (active)
O=C(NCc1ccncc1)C(=O)NCC1OCCN1S(=O)(=O)c1ccc(Br)cc1 (configuration not stated) | -1.07%
O=C1CSC(=S)N1/N=C/c1ccc(O)c([N+](=O)[O-])c1 | 10.3% (active)
O=C(NCCCn1ccnc1)C(=O)NCC1OCCN1S(=O)(=O)c1cc(F)ccc1F (configuration not stated) | 5.52% (active)
CCn1c(SCC(=O)Nc2ccc(C)cc2)nc2nc3c(cc2c1=O)CCCC3 | -2.99%
CSC1=N/C(=C\C=C\c2cccs2)C(=O)S1 | 12.2% (active)
Cc1c(CN2CCC(n3nccc3NC(=O)CCc3ccccc3)CC2)cnn1C | 40.5% (active)
COc1ccc2cc(S(=O)(=O)Nc3ccccn3)ccc2c1 | -3.85%
CC(C)OCCCNC(=O)C1CC(=O)N(C2CCCCCCC2)C1 (configuration not stated) | -4.36%
COC(=O)c1nc(NC(=O)c2ccc(C(C)(C)C)cc2)n[nH]1 | -2.13%
COc1cccc(NC(=O)Cn2c3ccc(F)cc3c3nc4n(c(=O)c32)CCS4)c1 | 7.15% (active)
CN(CC1CCCO1)S(=O)(=O)c1ccc(C(=O)Nc2ccc(F)cc2)cc1 (configuration not stated) | -2.19%
CCOC(=O)C1=C(c2ccc(OC)cc2)C(=O)c2ccccc2C1=O | -1.49%
N#Cc1cccc(CN2CCC(=O)N(CCO)CC2)c1 | -1.5%
Cc1ccc(CSCC2Nc3ccc(C(=O)N4CCN(c5ccc(F)cc5)CC4)cc3NC2=O)cc1 (configuration not stated) | -4.03%
CCCCC(=O)Nc1ccccc1N1CCN(c2ccc(F)cc2)CC1 | -3.05%
CCOC(=O)C1=C(c2ccccc2)NC(=O)NC1c1cc(OC)c(OC)cc1OC (configuration not stated) | -2.08%
